From ChEMBL document CHEMBL1148383, “Semisynthetic macrolide antibacterials derived from tylosin. Synthesis and structure-activity relationships of novel desmycosin analogues” (J Med Chem, 2004)
Converted amounts (≈) assume the structure as drawn.

How the values were obtained:
Assay type in all cases: functional
Escherichia coli = experiment: Antibacterial activity against Escherichia coli ATCC […]
How it was run: (§1)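 MICs were determined by broth microdilution following NCCLS guidelines. The test panel includes erythromycin-susceptible strains and erythromycin-resistant strains with constitutive or inducible MLSB phenotypes or with efflux resistance.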

Staphylococcus aureus [1] = experiment: Antibacterial activity against Staphylococcus aureus PSCB-0330; how it was run: as §1
Enterococcus faecalis = experiment: Antibacterial activity against Enterococcus faecalis ATCC 29212; how it was run: as §1
Haemophilus influenzae = experiment: Antibacterial activity against Haemophilus influenzae ATCC 49247; how it was run: as §1
Streptococcus pneumoniae = experiment: Antibacterial activity against Streptococcus pneumoniae PSCB-0541; how it was run: as §1
Staphylococcus aureus [2] = experiment: Antibacterial activity against Staphylococcus aureus ATCC 13709; how it was run: as §1
Streptococcus pyogenes [3] = experiment: Antibacterial activity against Streptococcus pyogenes PSCB-0543; how it was run: as §1
Streptococcus pyogenes [4] = experiment: Antibacterial activity against Streptococcus pyogenes PSCB-0545; how it was run: as §1
Staphylococcus aureus [5] = experiment: Antibacterial activity against Staphylococcus aureus PSCB-0331; how it was run: as §1
Staphylococcus aureus [6] = experiment: Antibacterial activity against Staphylococcus aureus PSCB-0538; how it was run: as §1

MIC (Escherichia coli) [µg/mL]	MIC (Staphylococcus aureus [1]) [µg/mL]	MIC (Enterococcus faecalis) [µg/mL]	MIC (Haemophilus influenzae) [µg/mL]	MIC (Streptococcus pneumoniae) [µg/mL]	MIC (Staphylococcus aureus [2]) [µg/mL]	MIC (Streptococcus pyogenes [3]) [µg/mL]	MIC (Streptococcus pyogenes [4]) [µg/mL]	MIC (Staphylococcus aureus [5]) [µg/mL]	MIC (Staphylococcus aureus [6]) [µg/mL]	Structure (SMILES)
128 (≈ 166 µM)	> 128	1 (≈ 1.3 µM)	4 (≈ 5.18 µM)	1 (≈ 1.3 µM)	1 (≈ 1.3 µM)	1 (≈ 1.3 µM)	0.5 (≈ 0.648 µM)	1 (≈ 1.3 µM)	1 (≈ 1.3 µM)	CC[C@H]1OC(=O)C[C@@H](O)[C@H](C)[C@@H](O[C@@H]2O[C@H](C)[C@@H](O)[C@@H](N(C)C)[C@H]2O)[C@@H](CC=O)C[C@@H](C)C(=O)/C=C/C(C)=C/[C@@H]1CO[C@@H]1O[C@H](C)[C@@H](O)[C@@H](OC)[C@H]1OC
> 128	> 128	8 (≈ 9.83 µM)	32 (≈ 39.3 µM)	2 (≈ 2.46 µM)	1 (≈ 1.23 µM)	2 (≈ 2.46 µM)	2 (≈ 2.46 µM)	2 (≈ 2.46 µM)	8 (≈ 9.83 µM)	CC[C@H]1OC(=O)C[C@@H](OC(C)=O)[C@H](C)[C@@H](OC2OC(C)C(O)C(N(C)C)C2O)[C@@H](CC=O)C[C@@H](C)C(=O)/C=C/C(C)=C/[C@@H]1COC1OC(C)C(O)C(OC)C1OC (some centres undefined)
> 128	> 128	4 (≈ 4.84 µM)	128 (≈ 155 µM)	32 (≈ 38.7 µM)	2 (≈ 2.42 µM)	4 (≈ 4.84 µM)	4 (≈ 4.84 µM)	2 (≈ 2.42 µM)	2 (≈ 2.42 µM)	CC[C@H]1O/C(O)=C/C(=O)[C@H](C)[C@@H](OC2OC(C)C(O)C(N(C)C)C2O)[C@@H](C/C=C/C(=O)OC)C[C@@H](C)C(=O)/C=C/C(C)=C/[C@@H]1COC1OC(C)C(O)C(OC)C1OC (some centres undefined)
> 128	> 128	16 (≈ 20.8 µM)	64 (≈ 83.1 µM)	32 (≈ 41.6 µM)	32 (≈ 41.6 µM)	64 (≈ 83.1 µM)	32 (≈ 41.6 µM)	64 (≈ 83.1 µM)	32 (≈ 41.6 µM)	CC[C@H]1OC(=O)CC2(O)C(C=O)[C@@H](C[C@@H](C)C(=O)/C=C/C(C)=C/[C@@H]1CO[C@@H]1O[C@@H](C)[C@@H](O)[C@@H](OC)[C@@H]1OC)[C@H](O[C@@H]1O[C@@H](C)[C@@H](O)[C@@H](N(C)C)[C@H]1O)[C@H]2C (some centres undefined)
> 128	> 128	8 (≈ 10.4 µM)	> 128	8 (≈ 10.4 µM)	8 (≈ 10.4 µM)	32 (≈ 41.6 µM)	4 (≈ 5.2 µM)	32 (≈ 41.6 µM)	16 (≈ 20.8 µM)	CC[C@H]1O/C(O)=C/C(=O)[C@H](C)[C@@H](OC2OC(C)C(O)C(N(C)C)C2O)[C@@H](CC=O)C[C@@H](C)C(=O)/C=C/C(C)=C/[C@@H]1COC1OC(C)C(O)C(OC)C1OC (some centres undefined)
> 128	> 128	> 128	> 128	64 (≈ 82.7 µM)	8 (≈ 10.3 µM)	8 (≈ 10.3 µM)	1 (≈ 1.29 µM)	8 (≈ 10.3 µM)	16 (≈ 20.7 µM)	CC[C@H]1O/C(O)=C/C(=O)[C@H](C)[C@@H](OC2OC(C)C(O)C(N(C)C)C2O)[C@@H](CC=O)C[C@@H](C)C(=O)CCC(C)C[C@@H]1COC1OC(C)C(O)C(OC)C1OC (some centres undefined)
> 128	> 128	2 (≈ 1.99 µM)	8 (≈ 7.96 µM)	4 (≈ 3.98 µM)	< 0.25	2 (≈ 1.99 µM)	0.5 (≈ 0.497 µM)	0.5 (≈ 0.497 µM)	0.25 (≈ 0.249 µM)	CCOC(=O)/C=C/C[C@H]1C[C@@H](C)C(=O)/C=C/C(C)=C/[C@H](COC2OC(C)C(O)C(OC)C2OC)[C@@H](CC)OC(=O)C[C@@H](OC(=O)Cc2ccc([N+](=O)[O-])cc2)[C@H](C)[C@H]1OC1OC(C)C(O)C(N(C)C)C1O (some centres undefined)
> 128	> 128	4 (≈ 5.2 µM)	128 (≈ 166 µM)	8 (≈ 10.4 µM)	8 (≈ 10.4 µM)	64 (≈ 83.1 µM)	16 (≈ 20.8 µM)	32 (≈ 41.6 µM)	4 (≈ 5.2 µM)	CC[C@H]1OC(=O)CC(=O)[C@H](C)[C@@H](O[C@@H]2O[C@@H](C)[C@@H](O)[C@@H](N(C)C)[C@H]2O)[C@H]2C[C@@H](O)[C@](C)(C2)C(=O)/C=C/C(C)=C/[C@@H]1CO[C@@H]1O[C@@H](C)[C@@H](O)[C@@H](OC)[C@@H]1OC

Second part, the molecule before the results:

Structure (SMILES)	MIC (Escherichia coli) [µg/mL]	MIC (Staphylococcus aureus [1]) [µg/mL]	MIC (Enterococcus faecalis) [µg/mL]	MIC (Haemophilus influenzae) [µg/mL]	MIC (Streptococcus pneumoniae) [µg/mL]	MIC (Staphylococcus aureus [2]) [µg/mL]	MIC (Streptococcus pyogenes [3]) [µg/mL]	MIC (Streptococcus pyogenes [4]) [µg/mL]	MIC (Staphylococcus aureus [5]) [µg/mL]	MIC (Staphylococcus aureus [6]) [µg/mL]
CC[C@H]1OC(=O)C[C@H](O)[C@H](C)[C@@H](OC2OC(C)C(O)C(N(C)C)C2O)[C@@H](C/C=C/C(=O)OC)C[C@@H](C)C(=O)/C=C/C(C)=C/[C@@H]1COC1OC(C)C(O)C(OC)C1OC (some centres undefined)	> 128	> 128								
CC[C@H]1OC(=O)C[C@@H](O)[C@H](C)[C@@H](OC2OC(C)C(O)C(=O)C2O)[C@@H](CC=O)C[C@@H](C)C(=O)/C=C/C(C)=C/[C@@H]1COC1OC(C)C(O)C(OC)C1OC (some centres undefined)	> 128	> 128								
CC[C@H]1OC(=O)C[C@@H](O)[C@H](C)[C@@H](OC2OC(C)C(OC3CC(C)(O)C(O)C(C)O3)C(N(C)C)C2O)[C@@H](CC=O)C[C@@H](C)C(=O)CCC(C)C[C@@H]1COC1OC(C)C(O)C(OC)C1OC (some centres undefined)	64 (≈ 69.6 µM)	64 (≈ 69.6 µM)	16 (≈ 17.4 µM)	64 (≈ 69.6 µM)	8 (≈ 8.69 µM)	2 (≈ 2.17 µM)	64 (≈ 69.6 µM)	1 (≈ 1.09 µM)	2 (≈ 2.17 µM)	4 (≈ 4.35 µM)
CC[C@H]1OC(=O)C[C@@H](O)[C@H](C)[C@@H](OC2OC(C)C(O)C(N(C)C)C2O)[C@@H](CC=O)C[C@@H](C)C(=O)CCC(C)C[C@@H]1COC1OC(C)C(O)C(OC)C1OC (some centres undefined)	128 (≈ 165 µM)	128 (≈ 165 µM)	32 (≈ 41.2 µM)	64 (≈ 82.5 µM)	2 (≈ 2.58 µM)	1 (≈ 1.29 µM)	1 (≈ 1.29 µM)	1 (≈ 1.29 µM)	2 (≈ 2.58 µM)	2 (≈ 2.58 µM)
CCOC(=O)/C=C/C[C@H]1C[C@@H](C)C(=O)/C=C/C(C)=C/[C@H](COC2OC(C)C(O)C(OC)C2OC)[C@@H](CC)OC(=O)C[C@@H](NN(C(=O)OCC)C(=O)OCC)[C@H](C)[C@H]1OC1OC(C)C(O)C(N(C)C)C1O (some centres undefined)	128 (≈ 128 µM)	128 (≈ 128 µM)	64 (≈ 64 µM)	128 (≈ 128 µM)	32 (≈ 32 µM)	4 (≈ 4 µM)	32 (≈ 32 µM)	16 (≈ 16 µM)	32 (≈ 32 µM)	64 (≈ 64 µM)
CCOC(=O)/C=C/C[C@H]1C[C@@H](C)C(=O)/C=C/C(C)=C/[C@H](COC2OC(C)C(O)C(OC)C2OC)[C@@H](CC)OC(=O)C[C@@H](O)[C@H](C)[C@H]1OC1OC(C)C(O)C(N(C)C)C1O (some centres undefined)	> 128	> 128	1 (≈ 1.19 µM)	4 (≈ 4.75 µM)	2 (≈ 2.38 µM)	0.5 (≈ 0.594 µM)	0.5 (≈ 0.594 µM)	1 (≈ 1.19 µM)	0.25 (≈ 0.297 µM)	0.25 (≈ 0.297 µM)
CC[C@H]1OC(=O)CC(=O)[C@H](C)[C@@H](O[C@@H]2O[C@@H](C)[C@@H](O)[C@@H](N(C)C)[C@H]2O)[C@H]2C[C@H](O)[C@@](C)(C2)C(=O)/C=C/C(C)=C/[C@@H]1CO[C@@H]1O[C@@H](C)[C@@H](O)[C@@H](OC)[C@@H]1OC	> 128	> 128	8 (≈ 10.4 µM)	128 (≈ 166 µM)	4 (≈ 5.2 µM)	8 (≈ 10.4 µM)	64 (≈ 83.1 µM)	16 (≈ 20.8 µM)	32 (≈ 41.6 µM)	8 (≈ 10.4 µM)
CC[C@H]1OC(=O)C[C@@H](O)[C@H](C)[C@@H](OC2OC(C)C(O)C(N(C)C)C2O)[C@@H](C/C=C/C(=O)OC)C[C@@H](C)C(=O)/C=C/C(C)=C/[C@@H]1COC1OC(C)C(O)C(OC)C1OC (some centres undefined)	> 128	> 128	0.5 (≈ 0.604 µM)	16 (≈ 19.3 µM)	2 (≈ 2.42 µM)	0.5 (≈ 0.604 µM)	0.5 (≈ 0.604 µM)	0.5 (≈ 0.604 µM)	0.5 (≈ 0.604 µM)	0.5 (≈ 0.604 µM)
CC[C@H]1OC(=O)C[C@@H](O)[C@H](C)[C@@H](O[C@@H]2O[C@H](C)[C@@H](O[C@H]3C[C@@](C)(O)[C@@H](O)[C@H](C)O3)[C@H](N(C)C)[C@H]2O)[C@@H](CC=O)C[C@@H](C)C(=O)/C=C/C(C)=C/[C@@H]1CO[C@@H]1O[C@H](C)[C@@H](O)[C@@H](OC)[C@H]1OC [TYLOSIN]	64 (≈ 69.9 µM)	> 128	1 (≈ 1.09 µM)	8 (≈ 8.73 µM)	0.5 (≈ 0.546 µM)	1 (≈ 1.09 µM)	1 (≈ 1.09 µM)	0.5 (≈ 0.546 µM)	1 (≈ 1.09 µM)	0.5 (≈ 0.546 µM)
CC[C@H]1OC(=O)/C=C\[C@H](C)[C@@H](OC2OC(C)C(O)C(N(C)C)C2O)[C@@H](CC=O)C[C@@H](C)C(=O)/C=C/C(C)=C/[C@@H]1COC1OC(C)C(O)C(OC)C1OC (some centres undefined)	> 128	> 128	8 (≈ 10.6 µM)	4 (≈ 5.31 µM)	2 (≈ 2.65 µM)	0.5 (≈ 0.663 µM)	2 (≈ 2.65 µM)	1 (≈ 1.33 µM)	1 (≈ 1.33 µM)	4 (≈ 5.31 µM)
CC[C@H]1OC(=O)C[C@@H](O)[C@H](C)[C@@H](OC2OC(C)C(O)C(N(C)C)C2O)[C@@H](C/C=C/C(=O)O)C[C@@H](C)C(=O)/C=C/C(C)=C/[C@@H]1COC1OC(C)C(O)C(OC)C1OC (some centres undefined)	> 128	> 128	> 128	128 (≈ 157 µM)	> 128	> 128	> 128	128 (≈ 157 µM)	> 128	> 128
